Broadly, the pEC50 is −log10 of the EC50, conventionally taken in molar units. As a reminder, the pIC50 is the negative decadic logarithm of the IC50, by convention in mol/L.

SMILES strings stand for the structures. pEC50, pIC50: −log10 of the molar value. Activity calls are given as the source filed them. The calls are words filed in the database; no cut-off is given here.

The test system of data set [1] is HepG2. Put plainly: (§1) Suppression of rotenone-induced ATP depletion in human HepG2 cells assessed as rescue of ATP level at 5 uM incubated for 2 hrs by Celltiter-Glo assay relative to control. Type of data set: functional. Summed up:
(§2)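 HepG2 cells seeded 10×10^3 per well in 1 g/L glucose, 2% FBS medium the day before. Switched to glucose- and FBS-free medium containing 10 µM rotenone, with compound added at the same time, 2 h at 37 °C. ATP read by CellTiter-Glo luminescence, normalized to DMSO cells without rotenone. Mean ± SEM of ≥3 independent runs. Complex III inhibitors, where used, at 50 nM.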
(Cellular ATP, detected with luciferase, serves as a proxy for viable cell number.)

Data set [2] can be described thus: Suppression of rotenone-induced ATP depletion in human HepG2 cells incubated for 2 hrs by Celltiter-Glo assay. Conditions: HepG2, 2 h. It is filed as functional, cell-based. The gist of the method: as §2
A short description of data set [3]: as §1. Type of data set: functional. Summed up:
as §2

The test system of data set [4] is SH-SY5Y. The experiment in a line: Cytotoxicity against human SH-SY5Y cells assessed as reduction in cell viability at 25 uM incubated for 24 hrs by Celltiter-blue assay. Type of data set: cell-based. Summed up:
(§3)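 HepG2 or SH-SY5Y seeded 10×10^3 per well the day before in 1 g/L glucose medium with 2% FBS. Medium replaced with fresh 2% FBS, 1 g/L glucose medium containing compound (25 µM) for 24 h at 37 °C. CellTiter-Blue added for 4 h, fluorescence read at 560/590 nm. Viability given as % of vehicle/untreated cells. Mean ± SEM of ≥3 independent runs.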

The test system of data set [5] is HepG2. Put plainly: Suppression of rotenone-induced ATP depletion in human HepG2 cells assessed as rescue of ATP level at 5 uM incubated for 2 hrs in presence of complex III inhibitor myxothiazol by Celltiter-Glo assay. Type of data set: functional, cell-based. The gist of the method: as §2
For data set [6], the system named is HepG2. Put plainly: Suppression of rotenone-induced ATP depletion in human HepG2 cells assessed as rescue of ATP level at 5 uM incubated for 2 hrs in presence of complex III inhibitor antimycin by Celltiter-Glo assay. It is filed as functional, cell-based. Summed up:
as §2

The subject of data set [7] is HepG2. The experiment in a line: Cytotoxicity against human HepG2 cells assessed as reduction in cell viability incubated for 24 hrs by Celltiter-blue assay. It is filed as cell-based. Conditions: HepG2, 24 h. On the technique in general: Resazurin is reduced to fluorescent resorufin, in cell work by metabolically active cells.
Data set [8] concerns SH-SY5Y. The experiment in a line: Cytotoxicity against human SH-SY5Y cells assessed as reduction in cell viability incubated for 24 hrs by Celltiter-blue assay. Type of data set: cell-based.
Data set [9] relates to HepG2. The experiment in a line: Suppression of rotenone-induced ATP depletion in human HepG2 cells assessed as increase in rescue of ATP level at 0.1 to 1 uM incubated for 2 hrs by Celltiter-Glo assay. Type of data set: functional, cell-based. As to conditions: dose microM 0.1-1, time 2.0 hrs. The gist of the method:
as §2

Data set [10] is described as follows: Cytoprotection against rotenone-induced C57BL/6J mouse retinal ganglion cells loss assessed as cell survival at 10 uM incubated for 24 hrs by Hoechst 33342 staining based counting method (reference value: 41%). Conditions: RGC, read-out: Activity. It is filed as functional. Summed up: (§4)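 Retinal explants from 6–8 month old female wild-type C57BL/6J mice, enucleated eyes placed in ice-cold HBSS. Explants incubated 24 h ex vivo in pre-warmed Neurobasal A with compounds in 0.1% DMSO, alone for toxicity or with 100 µM rotenone for activity. Hoechst 33342-stained nuclei (and anti-RBPMS-positive RGCs) counted in the central retina ganglion cell layer. Mean ± SEM, 1-way ANOVA with Tukey.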

Data set [11] is described as follows: Cytotoxicity against C57BL/6J mouse RGC cells at 20 uM incubated for 24 hrs by Hoechst 33342 staining based counting method. Type of data set: cell-based. The gist of the method:
as §4

Data set [12] can be described thus: Suppression of rotenone-induced ATP depletion in human HepG2 cells assessed as rescue of ATP level incubated for 2 hrs by Celltiter-Glo assay relative to control. Type of data set: functional. Further details: concentration or dose not given beside the values. Summed up: as §2
A short description of data set [13]: Cytotoxicity against human HepG2 cells assessed as cell viability at 25 uM incubated for 24 hrs by Celltiter-blue assay relative to control. Conditions: read-out: Activity. It is filed as cell-based. Summed up: as §3
Data set [14] deals with NAD(P)H dehydrogenase [quinone] 1 (Homo sapiens) (UniProt P15559). Put plainly: Substrate activity at NQO1 in human HepG2 cells assessed as reduction in cell viability by WST-1 assay. It is filed as cell-based. On the technique in general: Formazan colour is commonly taken as a measure of viable cells.
The nature of data set [15]: Cytotoxicity against C57BL/6J mouse RGC cells assessed as reduction in number of cells at 50 uM incubated for 24 hrs by Hoechst 33342 staining based counting method. Type of data set: cell-based. The gist of the method: as §4
In data set [16] the test system is HepG2. Put plainly: Suppression of rotenone-induced ATP depletion in human HepG2 cells assessed as increase in rescue of ATP level at 1 uM incubated for 2 hrs by Celltiter-Glo assay. Type of data set: functional, cell-based. The gist of the method:
as §2

For data set [17], the system named is HepG2. The experiment in a line: Cytotoxicity against human HepG2 cells assessed as cell reduction in cell viability at 25 uM incubated for 24 hrs by Celltiter-blue assay. Type of data set: cell-based. As to conditions: hepg2, 24 h. Summed up: as §3
Data set [18] deals with SH-SY5Y. Put plainly: Cytotoxicity against human SH-SY5Y cells assessed as reduction in cell viability by WST-1 assay. Type of data set: cell-based.
The nature of data set [19]: Cytotoxicity against […] assessed as reduction in cell viability by WST-1 assay. Conditions: r28. It is filed as cell-based.
Data set [20] has as its system HepG2. The experiment in a line: Suppression of rotenone-induced ATP depletion in human HepG2 cells assessed as rescue of ATP level at 5 uM incubated for 2 hrs in presence of NQO1 inhibitor dicoumarol by Celltiter-Glo assay. Type of data set: functional, cell-based.
The subject of data set [21] is HepG2. Put plainly: Suppression of rotenone-induced ATP depletion in human HepG2 cells assessed as rescue of ATP level at 5 uM incubated for 2 hrs in presence of NQO1 irreversible inhibitor ES936 by Celltiter-Glo assay. It is filed as functional, cell-based.
Data set [22] deals with RGC. The experiment in a line: Cytoprotection against rotenone-induced C57BL/6J mouse retinal ganglion cells loss assessed as increase in cell survival at 3 uM incubated for 24 hrs by Hoechst 33342 staining based counting method. It is filed as functional, tissue-based. As to conditions: in the assay text read “anti-RBPMS antibody staining” for “Hoechst 33342 staining”. Summed up:
as §4

Data set [23] is described as follows: Cytotoxicity against C57BL/6J mouse RGC cells assessed as reduction in number of cells at 100 uM incubated for 24 hrs by Hoechst 33342 staining based counting method. Type of data set: cell-based. Summed up: as §4
For data set [24], the target named is NAD(P)H dehydrogenase [quinone] 1 (Homo sapiens) (UniProt P15559). Put plainly: Substrate activity at recombinant NQO1 (unknown origin) assessed as reduction in NADH level at 20 uM measured for 6 mins by microplate reader analysis.
For data set [25] the target is unchanged. The experiment in a line: Substrate activity at NQO1 in human HepG2 cells assessed as reduction in cell viability in presence of NQO1 inhibitor dicoumarol by WST-1 assay. It is filed as cell-based.

Chain of NAD(P)H dehydrogenase [quinone] 1 (Homo sapiens) (P15559 whole entry): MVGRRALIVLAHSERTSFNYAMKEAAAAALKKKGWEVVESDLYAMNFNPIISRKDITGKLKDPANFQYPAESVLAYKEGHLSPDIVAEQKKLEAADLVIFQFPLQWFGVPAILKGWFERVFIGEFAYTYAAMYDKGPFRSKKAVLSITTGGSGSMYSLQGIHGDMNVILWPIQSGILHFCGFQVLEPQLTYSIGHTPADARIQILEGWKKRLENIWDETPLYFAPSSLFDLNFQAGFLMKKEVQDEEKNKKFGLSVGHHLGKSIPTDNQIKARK

For `NC1=C(Cl)C(=O)c2ccccc2C1=O`, the result in [1] was inactive.

In the case of `O=C1C(Cl)=C(NCCC(F)(F)F)C(=O)c2ccccc21`, in data set [1], the outcome was inactive.

`COC1=C(OC)C(=O)C(CCCCCCCCCCO)=C(C)C1=O` [IDEBENONE] had a negative-log EC50 (pEC50) in data set [2] of 6.03. The Activity in [3] was 70%; in data set [4], “Toxic”; in [11], “Toxic”; in [12], 44.3%. The result in [5] and in data set [6] was inactive. In addition, the figures for the pIC50 in [7] and in data set [8] were 4.19 and 4.80, respectively. Further, the outcome in data set [9] was Active. The viability at 10 µM in [10] was 73%. Also, the viability at 24 h, 25 µM in data set [13] was 92.8%.

`CSC1=C(Nc2ccc(F)c(C(F)(F)F)c2)C(=O)c2ccccc2C1=O`: in [2], the pEC50 was 6.44. Also, the outcome in data set [14], in [16], in data set [9], in data set [22] and in data set [24] was Active. The Activity result in data set [15] is recorded as “Non-Toxic”; in [17] it was “Toxic”; in data set [4] it was “Toxic”; in data set [18], “Non-Toxic”; in [19], “Non-Toxic”; in data set [23], “Toxic”. For the same compound, in [12], the Activity is 55.7%. Besides, the result in data set [20], in [21], in data set [5], in [6] and in data set [25] was inactive. The values for the pIC50 in data set [7] and in [8] were 4.52 and under 4.00, respectively. In addition, the viability at 24 h, 25 µM in data set [13] amounted to 76.9%.

In the case of `COC1=C(Nc2ccc(F)c(C(F)(F)F)c2)C(=O)c2ccccc2C1=O`, in data set [2], the negative logarithm of the EC50 (pEC50) is 6.34. For the same compound, the outcome in [14], in [16], in data set [9] and in data set [24] was Active. In addition, the Activity result in data set [4] was “Non-Toxic”; in data set [18] it was “Non-Toxic”; in data set [19], “Non-Toxic”; in data set [12], 58.6%. Also, the result in [20], in data set [21], in [5], in data set [6] and in data set [25] was inactive. The pIC50 in [7] and in [8] was under 4.00 in each case. Besides, the viability at 24 h, 25 µM in [13] stood at 96.5%.
